The text below walks through data of PubChem BioAssay.

Assay [1] can be described thus: inhibitors of TNFa-induced NFkB p65 translocation, primary screen, imaging, HUVEC, MLSMR starter and 10KST1 sets (AID 438;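 active = inhibition above 20% together with a positive visual image hit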;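 also: compound added about 3h40 before a 20 min TNFalpha stimulation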;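 as to inhibition: signal is the nuclear over cytoplasmic p65 intensity ratio per well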). The settings on record: HUVEC TNFa-induced p65 nuclear translocation; cell count: measured here: nuclei count (cytotoxicity indicator), at 2.08 µM; inhibition: at 2 µM, stronger effect = higher value, 0% TNFa-plus-vehicle, 100% no-TNFa wells.
Assay [2] is described as follows: endothelial E-selectin expression blockers – imaging, HUVEC, immunofluorescence, MLSMR starter and 10KST1 sets, primary screen (AID 487).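 As to inhibition: signal is fraction of cell area covered by stained E-selectin grains.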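 As to nuclei count: 100% = median nuclei count of all wells on the same plate.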 Particulars: HUVEC TNFalpha-induced E-selectin immunofluorescence imaging, at 2 µM; inhibition: stronger effect = higher value; nuclei count: measured here: cell number, toxicity.
Assay [3] can be described thus: Primary imaging screen for DUSP6 inhibitors that restore phospho-Erk in transfected HeLa cells, chemical complementation (AID 609;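 active = compounds giving at least 50% inhibition in the cell-based MKP-3 phosphatase rescue imaging test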;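 as to inhibition: phospho-Erk level distribution per well compared with pooled transfected vehicle control wells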). The settings on record: HeLa MKP-3 transfected, phospho-Erk imaging KS statistic, at 10 µM, cells stimulated with TPA for 15 min.
In assay [4] the target is Dual specificity protein phosphatase 6 (Homo sapiens) (UniProt Q16828). The description is as above. The settings on record: HeLa MKP-3 transfected, phospho-Erk imaging KS statistic; at 10 µM; stronger effect = higher value; cells stimulated with TPA for 15 min.
Sequence of Dual specificity protein phosphatase 6 (Homo sapiens) (Q16828 whole entry, looked up): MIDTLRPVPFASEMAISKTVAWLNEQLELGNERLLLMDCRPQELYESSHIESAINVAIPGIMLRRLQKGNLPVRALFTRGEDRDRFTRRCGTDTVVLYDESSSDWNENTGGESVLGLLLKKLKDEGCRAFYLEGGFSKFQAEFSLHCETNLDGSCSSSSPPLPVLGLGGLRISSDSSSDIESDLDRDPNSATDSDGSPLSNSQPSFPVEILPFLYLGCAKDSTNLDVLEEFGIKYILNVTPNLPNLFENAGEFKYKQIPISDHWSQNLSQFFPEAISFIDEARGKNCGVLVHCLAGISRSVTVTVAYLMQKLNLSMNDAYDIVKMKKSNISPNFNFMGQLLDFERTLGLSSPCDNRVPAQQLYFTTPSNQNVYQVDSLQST
Assay [5] concerns the target Voltage-gated potassium channel subunit beta-2 (Rattus norvegicus) (UniProt P62483). The experiment in a line: inhibitors of rat Kvbeta2 reductase activity – biochemical, NADPH fluorescence, primary screen (AID 622;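 active = fluorescence slope higher than the sample average by over 3 SD, cut at about -0.22 in these data, passing the limit was not always enough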;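 also: slope of raw intensity against log time taken from 70 to 1610 s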). Particulars: recombinant KvBeta, 4-cyanobenzaldehyde reduction, at 10 µM, stronger effect = higher value.
For assay [6] the target is unchanged. The experiment in a line: enhancers of rat Kvbeta2 NADPH turnover – biochemical, NADPH fluorescence, primary screen (AID 623;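 active = NADPH fluorescence slope more negative than the mean of all samples by about 3 SD, 99.7% confidence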;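 also: fluorescence intensity change per second fitted from 20 to 320 s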). Particulars: Recombinant KvBeta, NADPH fluorescence decrease slope, 10 min; at 10 µM; stronger effect = lower value.
Assay [7] concerns the target Muscarinic acetylcholine receptor M4 (Homo sapiens) (UniProt P08173). The experiment in a line: M4-linked GIRK flux change, two-sided – cell-based, HEK293 M4/GIRK, thallium flux, BTC-AM, M4 allosteric agonist project, primary screen (AID 625;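 active = fluorescence slope after compound addition differing from the mean of all tested samples at 99.7% confidence, mostly higher but some lower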;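 also: thallium influx through GIRK channels coupled to M4 in HEK293 cells with BTC-AM dye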). The settings on record: at 10 µM, actives lie on both sides. The method in brief:
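Material – HEK293 cells with M4 receptor and GIRK channels · Buffer or medium – pH 7.3 thallium assay buffer · Doses – one dose, 10 µM final · Timing – cells overnight at 37 °C, BTC-AM loading 1 h, reads 2 min total · Measured by – kinetic fluorescence with BTC-AM dye · Controls – carbachol and DMSO controls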

The nature of assay [8]: inhibitors of larval lipid processing in zebrafish, primary screen, whole organism, PED6 fluorescence, gall bladder and intestine (AID 686;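 active = a full or partial loss of lipid-probe fluorescence in the fish gall bladder, intestine or both, judged by eye; inactive = no fluorescence loss, or compound toxic to the fish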;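 also: larvae 5 to 7 days old with five fish per well; signal comes from phospholipase A2 cleavage of quenched PED6 carried via bile; overnight exposure to compound and PED6 before scoring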). Particulars: Zebrafish larvae PED6 lipid processing, fluorescence scoring; screened at 20 µM (by protocol). The method in brief:
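system = live zebrafish larvae aged 5-7 days, whole organism | probe or stimulus = ingested quenched lipid PED6 at 100 nM | doses = 20 µM single dose | timing = overnight exposure | detection = fluorescence microscopy with visual scoring of gall bladder and intestine | read-out = visual per-well fluorescence inhibition score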

Assay [9] is described as follows: loss of swimming-algae plug formation – whole organism, Chlamydomonas reinhardtii, WT vs cilia-less mutant, absorbance, 96-well, primary screen (AID 463189;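 active = inhibition at or above 50% relative to wild type and mutant plate controls; inactive = inhibition below 50%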;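 also: 0% = wild type cc124 cells in DMSO and 100% = ciliumless bld1 mutant cells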). The settings on record: Chlamydomonas reinhardtii gravitaxis, OD600 absorbance, 2 days; at 10 µM; stronger effect = higher value.
The mark [10] stands for this setting: measured here: cell density z-score.
Where [11] appears, read: measured here: nuclear c-Myc green intensity z-score.
The mark [12] stands for this setting: measured here: nuclear pErk red intensity z-score, stronger effect = higher value.

Active and inactive are the calls of the source.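 The calls were made as follows, unless noted: active = visually confirmed hit in the image check and inhibition above 20%; inconclusive = visually confirmed hit but inhibition not above 20%; inactive = no visual hit in the image check.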

Sequence of Voltage-gated potassium channel subunit beta-2 (Rattus norvegicus) (P62483 whole entry, looked up): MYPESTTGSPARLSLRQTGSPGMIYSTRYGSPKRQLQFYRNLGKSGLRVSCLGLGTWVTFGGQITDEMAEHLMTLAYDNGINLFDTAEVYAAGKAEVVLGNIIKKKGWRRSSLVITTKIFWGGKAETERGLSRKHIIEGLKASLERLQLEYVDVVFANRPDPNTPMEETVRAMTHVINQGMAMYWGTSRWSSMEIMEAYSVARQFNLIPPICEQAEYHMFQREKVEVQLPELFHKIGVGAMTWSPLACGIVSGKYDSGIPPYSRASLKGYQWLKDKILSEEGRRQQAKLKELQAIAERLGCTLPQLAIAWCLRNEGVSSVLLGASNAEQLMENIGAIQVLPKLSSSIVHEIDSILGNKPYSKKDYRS
Sequence of Muscarinic acetylcholine receptor M4 (Homo sapiens) (P08173 whole entry, looked up): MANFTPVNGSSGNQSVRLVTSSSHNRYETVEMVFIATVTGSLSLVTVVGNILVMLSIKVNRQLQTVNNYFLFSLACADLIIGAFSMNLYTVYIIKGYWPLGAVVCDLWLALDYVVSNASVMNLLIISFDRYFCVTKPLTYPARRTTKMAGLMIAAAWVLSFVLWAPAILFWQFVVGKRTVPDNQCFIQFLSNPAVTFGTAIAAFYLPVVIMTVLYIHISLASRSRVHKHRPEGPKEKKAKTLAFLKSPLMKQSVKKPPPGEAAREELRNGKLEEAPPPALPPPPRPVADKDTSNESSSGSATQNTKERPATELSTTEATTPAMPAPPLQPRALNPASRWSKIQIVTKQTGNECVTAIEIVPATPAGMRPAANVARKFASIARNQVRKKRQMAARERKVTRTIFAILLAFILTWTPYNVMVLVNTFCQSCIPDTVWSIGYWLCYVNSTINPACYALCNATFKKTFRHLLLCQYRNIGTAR

In the case of `Cn1c(NCCCO)nc2c1c(=O)n(Cc1ccccc1F)c(=O)n2C`, the cell count in [1] was 691. Besides, the inhibition in [1] is -14.5% (inactive); in assay [2], -160% (inactive); in assay [4], 1.9e-07% (inactive); in assay [9] it was 7.04% (inactive). This molecule also displayed a nuclei count in assay [2] of 167%. In addition, the z-score was -0.594 in assay [3] (setting [10]), -1.48 in assay [3] (setting [11]) and 0.588 in [3] (setting [12]). For the same molecule, the fluorescence slope is -0.512 (inactive) in assay [5] and 0.00567 (inactive) in [7]. Further, in assay [6], the NADPH fluorescence slope is -3.1e-05 (inactive). Moreover, in [8], the molecule was called inactive.
For the molecule `COC(=O)c1sc2nc(N3CCCCC3)c3c(c2c1N)CC(C)(C)N(C)C3`, in assay [1], the cell count was 365. The inhibition in assay [1] is -3.8% (inactive); in assay [2] it was -114% (inactive); in [4] it was 3.42% (inactive); in [9] it was 7.69% (inactive). Moreover, the nuclei count in assay [2] amounted to 173%. For the same molecule, the z-score in [3] (setting [10]) is -0.314; in [3] (setting [11]) it was 1.33; in assay [3] (setting [12]), 0.691. For the same molecule, the fluorescence slope in [5] is -0.155 (active); in assay [7] it was 0.00431 (inactive). Further, in assay [6], the NADPH fluorescence slope was 8.1e-06 (inactive). The outcome in [8] was inactive.
For `O=C(NCc1ccco1)c1ccc(=O)[nH]n1`, in assay [1], the cell count came out at 578. Also, the inhibition is 3.8% (inactive) in assay [1], -71.8% (inactive) in assay [2], 28.1% (inactive) in assay [4] and 29.4% (inactive) in [9]. The molecule also displayed a nuclei count in assay [2] of 91.1%. In addition, the z-score in [3] (setting [10]) is 0.426; in assay [3] (setting [11]), -0.894; in [3] (setting [12]), -1.39. Moreover, the fluorescence slope in [5] was -0.539 (inactive); in assay [7] it was 0.00665 (inactive). Also, in [6], the NADPH fluorescence slope is -4.2e-05 (inactive). Besides, the molecule was called inactive in assay [8].
For the molecule `CC1(C)Cc2c(sc3nc(SCC(=O)NCc4ccco4)n(-c4ccccc4)c(=O)c23)CS1`, in assay [1], the cell count was 501. Moreover, the inhibition in assay [1] was -2.3% (inactive); in assay [2] it was -158% (inactive); in [4], 1.98% (inactive); in [9], -14.1% (inactive). The same molecule had a nuclei count in assay [2] of 112%. Also, the values for the z-score in [3] (setting [10]), in assay [3] (setting [11]) and in [3] (setting [12]) were -1.09, -0.43 and 0.302, respectively. Also, the fluorescence slope is -0.431 (inactive) in assay [5] and 0.00628 (inactive) in assay [7]. Also, the NADPH fluorescence slope in [6] was -4.8e-05 (inactive). For the same molecule, in assay [8], the outcome was inactive.
Regarding `CCN(CC)c1nc(-c2cccc(OC)c2O)nc2ccccc12`, the cell count in assay [1] was determined as 624. Also, the inhibition in [1] is -3.5% (inactive); in assay [2], -45.9% (inactive); in assay [4], 4.37% (inactive); in assay [9] it was 15.7% (inactive). In assay [2], this molecule had a nuclei count of 171%. The values for the z-score in assay [3] (setting [10]), in assay [3] (setting [11]) and in [3] (setting [12]) were -1.06, -1.37 and 0.629, respectively. Further, the fluorescence slope is -0.5 (inactive) in assay [5] and 0.005 (inactive) in [7]. For the same molecule, the NADPH fluorescence slope in [6] was -9.9e-05 (inactive). The outcome in assay [8] was inactive.
As to `COC(=O)CSc1nnc(C)c(=O)[nH]1`, the cell count in assay [1] was 609. Further, the inhibition in assay [1] was -15.3% (inactive); in assay [2], -317% (inactive); in assay [4] it was -7.86% (inactive); in [9] it was -3.96% (inactive). The molecule also gave a nuclei count in assay [2] of 138%. The z-score in [3] (setting [10]) is 0.155; in assay [3] (setting [11]), 1.52; in assay [3] (setting [12]), -3.1. In addition, the fluorescence slope in [5] is -0.484 (inactive); in assay [7], 0.00545 (inactive). Further, the NADPH fluorescence slope in assay [6] is -7.4e-05 (inactive). In assay [8], the molecule was called inactive.
For `O=C(O)C(O)c1ccco1` (stereo unspecified), in assay [1], the cell count is 365. For the same molecule, the inhibition is -6.1% (inactive) in [1], -95% (inactive) in assay [2], -4.59% (inactive) in assay [4] and -5.52% (inactive) in assay [9]. The nuclei count in assay [2] was determined as 150%. Also, the z-score in assay [3] (setting [10]) was 0.761; in assay [3] (setting [11]) it was 0.00341; in assay [3] (setting [12]), -0.65. Further, the values for the fluorescence slope in [5] and in assay [7] were -0.43 (inactive) and 0.00449 (inactive), respectively. In addition, the NADPH fluorescence slope in [6] was -9.9e-05 (inactive). The call in assay [8] was inactive.
